# Laboratory results from ChEMBL document CHEMBL1926577, “Novel 1,3,4-heterodiazole analogues: synthesis and in-vitro antitumor activity” (2012).
# Activity calls are given as the source filed them. No cut-off for these calls is given here.
# How the values were obtained:
# Assay type in all cases: functional
# MDA-MB-468 = assay: Growth inhibition of human MDA-MB-468 cells at 10 uM after 48 hrs by coulter counter method; settings: MDA-MB-468, 48 h, read-out: GI
# How it was run: (§1)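 NCI 60-cell-line panel, single dose. Compound dissolved first in DMSO, then diluted in phosphate-buffered saline so that every final dilution held under 1% DMSO. Duplicate wells received cells at 6 × 10⁴ cells/ml. Controls held PBS/DMSO at the same dilution. Plates were incubated 48 h at 37 °C under 5% CO₂. Cells were then diluted 10-fold in saline and counted on a Coulter counter, with counts corrected for the dilution. Results are given as percent growth inhibition.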
# EKVX = assay: Growth inhibition of human EKVX cells at 10 uM after 48 hrs by coulter counter method; settings: read-out: GI; how it was run: as §1
# SK-MEL-2 = assay: Growth inhibition of human SK-MEL-2 cells at 10 uM after 48 hrs by coulter counter method; settings: SK-MEL-2, 48 h, read-out: GI; how it was run: as §1
# MDA-MB-435 = assay: Growth inhibition of human MDA-MB-435 cells at 10 uM after 48 hrs by coulter counter method; settings: MDA-MB-435, 48 h, read-out: GI; how it was run: as §1
# IGROV-1 = assay: Growth inhibition of human IGROV1 cells at 10 uM after 48 hrs by coulter counter method; how it was run: as §1
# M14 = assay: Growth inhibition of human M14 cells at 10 uM after 48 hrs by coulter counter method; settings: M14, 48 h, read-out: GI; how it was run: as §1
# SK-MEL-28 = assay: Growth inhibition of human SK-MEL-28 cells at 10 uM after 48 hrs by coulter counter method; settings: SK-MEL-28, 48 h, read-out: GI; how it was run: as §1
# [1] = Growth inhibition of human breast cancer cells after 48 hrs by coulter counter method; settings: Cancer cell lines
# How it was run: (§2)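 NCI 60-line panel cells. Compound is dissolved in DMSO and diluted in phosphate-buffered saline, with final DMSO below 1%. It is added in duplicate wells to cultures at 6 × 10⁴ cells/ml and held at 37 °C, 5% CO₂, humidified, for 48 h. Cells are diluted 10-fold in saline, counted by Coulter counter and dilution-corrected. Vehicle controls contain PBS plus DMSO.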
# NCI-H226 = assay: Growth inhibition of human NCI-H226 cells at 10 uM after 48 hrs by coulter counter method; settings: NCI-H226, 48 h, read-out: GI; how it was run: as §1
# BT-549 = assay: Growth inhibition of human BT549 cells at 10 uM after 48 hrs by coulter counter method; settings: BT-549, 48 h, read-out: GI; how it was run: as §1
# HCT-116 = assay: Growth inhibition of human HCT116 cells at 10 uM after 48 hrs by coulter counter method; settings: HCT-116, 48 h, read-out: GI; how it was run: as §1
# Malme-3M = assay: Growth inhibition of human MALME-3M cells at 10 uM after 48 hrs by coulter counter method; how it was run: as §1
# SR = assay: Growth inhibition of human SR cells at 10 uM after 48 hrs by coulter counter method; settings: read-out: GI; how it was run: as §1
# HCT-15 = assay: Growth inhibition of human HCT15 cells at 10 uM after 48 hrs by coulter counter method; settings: HCT-15, 48 h, read-out: GI; how it was run: as §1
# SNB-75 = assay: Growth inhibition of human SNB75 cells at 10 uM after 48 hrs by coulter counter method; settings: SNB-75, 48 h, read-out: GI; how it was run: as §1
# K562 = assay: Growth inhibition of human K562 cells at 10 uM after 48 hrs by coulter counter method; settings: K562, 48 h, read-out: GI; how it was run: as §1
# LOX IMVI = assay: Growth inhibition of human LOXIMVI cells at 10 uM after 48 hrs by coulter counter method; how it was run: as §1
# U-251 = assay: Growth inhibition of human U251 cells at 10 uM after 48 hrs by coulter counter method; settings: U-251, 48 h, read-out: GI; how it was run: as §1
# CAKI-1 = assay: Growth inhibition of human Caki1 cells at 10 uM after 48 hrs by coulter counter method; how it was run: as §1
# MCF7 = assay: Growth inhibition of human MCF7 cells at 10 uM after 48 hrs by coulter counter method; settings: MCF7, 48 h, read-out: GI; how it was run: as §1
# UACC-62 = assay: Growth inhibition of human UACC62 cells at 10 uM after 48 hrs by coulter counter method; settings: UACC-62, 48 h, read-out: GI; how it was run: as §1
# NCI-H322M = assay: Growth inhibition of human NCI-H322M cells at 10 uM after 48 hrs by coulter counter method; settings: read-out: GI; how it was run: as §1
# [2] = Growth inhibition of human prostate cancer cells after 48 hrs by coulter counter method; settings: Cancer cell lines; how it was run: as §2
# RPMI-8226 = assay: Growth inhibition of human RPMI8226 cells at 10 uM after 48 hrs by coulter counter method; settings: RPMI-8226, 48 h, read-out: GI; how it was run: as §1
# Melanoma cell = assay: Growth inhibition of human Melanoma cells after 48 hrs by coulter counter method; how it was run: as §2
# NSCLC = assay: Growth inhibition of human NSCLC cells after 48 hrs by coulter counter method; how it was run: as §2
# SNB-19 = assay: Growth inhibition of human SNB19 cells at 10 uM after 48 hrs by coulter counter method; settings: SNB-19, 48 h, read-out: GI; how it was run: as §1
# MOLT-4 = assay: Growth inhibition of human MOLT4 cells at 10 uM after 48 hrs by coulter counter method; settings: MOLT-4, 48 h, read-out: GI; how it was run: as §1
# NCI-H23 = assay: Growth inhibition of human NCI-H23 cells at 10 uM after 48 hrs by coulter counter method; settings: NCI-H23, 48 h, read-out: GI; how it was run: as §1
# HT-29 = assay: Growth inhibition of human HT-29 cells at 10 uM after 48 hrs by coulter counter method; settings: HT-29, 48 h, read-out: GI; how it was run: as §1
# SF-268 = assay: Growth inhibition of human SF268 cells at 10 uM after 48 hrs by coulter counter method; settings: SF-268, 48 h, read-out: GI; how it was run: as §1
# SN12C = assay: Growth inhibition of human SN12C cells at 10 uM after 48 hrs by coulter counter method; settings: read-out: GI; how it was run: as §1
# PC-3 = assay: Growth inhibition of human PC3 cells at 10 uM after 48 hrs by coulter counter method; settings: PC-3, 48 h, read-out: GI; how it was run: as §1
# KM12 = assay: Growth inhibition of human KM12 cells at 10 uM after 48 hrs by coulter counter method; settings: KM12, 48 h, read-out: GI; how it was run: as §1
# ACHN = assay: Growth inhibition of human ACHN cells at 10 uM after 48 hrs by coulter counter method; settings: read-out: GI; how it was run: as §1
# [3] = Growth inhibition of human ovarian cancer cells after 48 hrs by coulter counter method; settings: Cancer cell lines; how it was run: as §2
# SK-MEL-5 = assay: Growth inhibition of human SK-MEL-5 cells at 10 uM after 48 hrs by coulter counter method; settings: SK-MEL-5, 48 h, read-out: GI; how it was run: as §1
# [4] = read-out: LC50 (the source's name)
smiles,measurement,setting,value
O=C1CN2N=C(c3ccccc3)SC2=N1,inhibition of growth at 10 µM,MDA-MB-468,61.5%
same,inhibition of growth at 10 µM,EKVX,94.5%
same,inhibition of growth at 10 µM,SK-MEL-2,14.1%
same,inhibition of growth at 10 µM,MDA-MB-435,30.4%
same,growth inhibition (GI),IGROV-1,Active
same,inhibition of growth at 10 µM,M14,30.2%
same,inhibition of growth at 10 µM,SK-MEL-28,10.4%
same,GI50,[1],6.9 µM
same,TGI,[1],23.7 µM
same,CC50,[1]; [4],71.3 µM
same,inhibition of growth at 10 µM,NCI-H226,27.7%
same,inhibition of growth at 10 µM,BT-549,53.4%
same,inhibition of growth at 10 µM,HCT-116,42.6%
same,growth inhibition (GI),Malme-3M,Active
same,inhibition of growth at 10 µM,SR,36.3%
same,inhibition of growth at 10 µM,HCT-15,44.8%
same,inhibition of growth at 10 µM,SNB-75,88.3%
same,inhibition of growth at 10 µM,K562,34.8%
same,growth inhibition (GI),LOX IMVI,Active
same,inhibition of growth at 10 µM,U-251,58.3%
same,growth inhibition (GI),CAKI-1,Active
same,inhibition of growth at 10 µM,MCF7,46.4%
same,inhibition of growth at 10 µM,UACC-62,27.8%
same,inhibition of growth at 10 µM,NCI-H322M,22.1%
same,GI50,[2],7.6 µM
same,TGI,[2],18.3 µM
same,CC50,[2]; [4],50.8 µM
same,inhibition of growth at 10 µM,RPMI-8226,72.2%
same,GI50,Melanoma cell,8 µM
same,LC50,Melanoma cell,51.4 µM
same,TGI,Melanoma cell,20.1 µM
same,GI50,NSCLC,9.7 µM
same,TGI,NSCLC,20.7 µM
same,CC50,NSCLC; [4],55.7 µM
same,inhibition of growth at 10 µM,SNB-19,23.2%
same,inhibition of growth at 10 µM,MOLT-4,37.5%
same,inhibition of growth at 10 µM,NCI-H23,21.6%
same,inhibition of growth at 10 µM,HT-29,36.2%
same,inhibition of growth at 10 µM,SF-268,20%
same,inhibition of growth at 10 µM,SN12C,32.9%
same,inhibition of growth at 10 µM,PC-3,30.1%
same,inhibition of growth at 10 µM,KM12,21.8%
same,inhibition of growth at 10 µM,ACHN,29.5%
same,GI50,[3],7.7 µM
same,TGI,[3],33.5 µM
same,CC50,[3]; [4],83.9 µM
same,inhibition of growth at 10 µM,SK-MEL-5,35.2%
